Legend:
[1] = tested on: Aspergillus flavus; assay: Antimicrobial activity against Aspergillus flavus at 100 ug/mL after 72 hrs by well plate method; format: functional; conditions: read-out: IZ
[2] = tested on: Nannizzia gypsea; assay: Antimicrobial activity against Microsporum gypseum at 50 ug/mL after 72 hrs by well plate method; format: functional; conditions: read-out: IZ
Outline: (§1)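 Antifungal well-plate assay on Sabouraud dextrose agar using a 72 h old broth culture of the fungal strain. Wells were filled with compound dissolved in DMSO (100 or 50), and the zone of inhibition around each well was measured. […] served as reference.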

[3] = tested on: Nannizzia gypsea; assay: Antimicrobial activity against Microsporum gypseum at 100 ug/mL after 72 hrs by well plate method; format: functional; conditions: read-out: IZ; outline: as §1
[4] = tested on: Candida albicans; assay: Antimicrobial activity against Candida albicans at 50 ug/mL after 72 hrs by well plate method; format: functional; conditions: read-out: IZ; outline: as §1
[5] = tested on: Salmonella typhi; assay: Antimicrobial activity against Salmonella typhi at 50 ug/mL after 24 hrs by well plate method; format: functional, Salmonella enterica subsp. enterica serovar Typhi; conditions: Salmonella enterica, read-out: IZ
Outline: (§2)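 Agar well diffusion in nutrient agar: about 1 cm³ of a 24 h broth culture placed in a sterile dish, molten agar at 45 °C poured over it and allowed to set. 6 mm holes cut with a sterile cork borer and filled with compound solution in DMSO. Incubated 24 h at 37 °C; inhibition zone diameter read in mm. Run in duplicate, standard deviation calculated.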

[6] = tested on: Chrysosporium keratinophilum; assay: Antimicrobial activity against Chrysosporium keratinophilum at 50 ug/mL after 72 hrs by well plate method; format: functional; conditions: read-out: IZ; outline: as §1
[7] = tested on: Bacillus subtilis; assay: Antimicrobial activity against Bacillus subtilis at 100 ug/mL after 24 hrs by well plate method; format: functional; conditions: read-out: IZ
Outline: (§3)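 Agar well diffusion in nutrient agar. About 1 cm³ of a 24 h broth culture was placed in sterile dishes, and molten agar at 45 °C was poured over it and set. 6 mm wells were bored and filled with compound in DMSO (100 or 50). Plates were incubated 24 h at 37 °C, and the inhibition zone was read in mm. Duplicate runs, with standard deviation; amoxicillin as reference.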

[8] = tested on: Bacillus subtilis; assay: Antimicrobial activity against Bacillus subtilis at 50 ug/mL after 24 hrs by well plate method; format: functional; conditions: read-out: IZ; outline: as §3
[9] = tested on: Staphylococcus aureus; assay: Antimicrobial activity against Staphylococcus aureus at 50 ug/mL after 24 hrs by well plate method; format: functional; conditions: read-out: IZ; outline: as §3
[10] = tested on: Salmonella typhi; assay: Antimicrobial activity against Salmonella typhi at 100 ug/mL after 24 hrs by well plate method; format: functional, Salmonella enterica subsp. enterica serovar Typhi; conditions: Salmonella enterica, read-out: IZ; outline: as §2
[11] = tested on: Aspergillus flavus; assay: Antimicrobial activity against Aspergillus flavus at 50 ug/mL after 72 hrs by well plate method; format: functional; conditions: read-out: IZ
[12] = tested on: Escherichia coli; assay: Antimicrobial activity against Escherichia coli at 100 ug/mL after 24 hrs by well plate method; format: functional; conditions: read-out: IZ; outline: as §3
[13] = tested on: Chrysosporium keratinophilum; assay: Antimicrobial activity against Chrysosporium keratinophilum at 100 ug/mL after 72 hrs by well plate method; format: functional; conditions: read-out: IZ; outline: as §1
[14] = tested on: Staphylococcus aureus; assay: Antimicrobial activity against Staphylococcus aureus at 100 ug/mL after 24 hrs by well plate method; format: functional; conditions: read-out: IZ; outline: as §3
[15] = tested on: Candida albicans; assay: Antimicrobial activity against Candida albicans at 100 ug/mL after 72 hrs by well plate method; format: functional; conditions: read-out: IZ; outline: as §1
[16] = tested on: Escherichia coli; assay: Antimicrobial activity against Escherichia coli at 50 ug/mL after 24 hrs by well plate method; format: functional; conditions: read-out: IZ; outline: as §3

Compound | zone of inhibition at 100 µg/mL [1] [mm] | zone of inhibition at 50 µg/mL [2] [mm] | zone of inhibition at 100 µg/mL [3] [mm] | zone of inhibition at 50 µg/mL [4] [mm] | zone of inhibition at 50 µg/mL [5] [mm] | zone of inhibition at 50 µg/mL [6] [mm] | zone of inhibition at 100 µg/mL [7] [mm] | zone of inhibition at 50 µg/mL [8] [mm] | zone of inhibition at 50 µg/mL [9] [mm] | zone of inhibition at 100 µg/mL [10] [mm] | zone of inhibition at 50 µg/mL [11] [mm] | zone of inhibition at 100 µg/mL [12] [mm] | zone of inhibition at 100 µg/mL [13] [mm] | zone of inhibition at 100 µg/mL [14] [mm] | zone of inhibition at 100 µg/mL [15] [mm] | zone of inhibition at 50 µg/mL [16] [mm]
O=c1c2ccccc2c(Cc2nnc(-c3ccc(Cl)nc3)o2)nn1CCN1CCOCC1 | 8 | 4 | 9.5 | 6.5 | 3.5 | 1.5 | 9 | 4.5 | 3.5 | 6.5 | 4.5 | 5.5 | 4.5 | 7 | 10.5 | 1.5
O=c1c2ccccc2c(Cc2nnc(C3CC3)o2)nn1Cc1cnc(Cl)s1 | 6 | 4.5 | 7 | 3.5 | 4 | 0.5 | 5.5 | 2 | 2 | 7.5 | 3.5 | 11.5 | 3.5 | 4.5 | 5.5 | 9
O=c1c2ccccc2c(Cc2nnc(C3CC3)o2)nn1CCN1CCOCC1 | 5 | 3.5 | 6 | 2.5 | 2.5 | 0.5 | 5.5 | 3.5 | 0 | 6.5 | 2.5 | 5 | 2.5 | 1.5 | 4.5 | 1.5
O=c1c2ccccc2c(Cc2nnc(-c3ccc(F)cc3)o2)nn1Cc1cnc(Cl)s1 | 5 | 4 | 8.5 | 2.5 | 5 | 0 | 4.5 | 2 | 5 | 9 | 2 | 9 | 2.5 | 9 | 5.5 | 5
O=c1c2ccccc2c(Cc2nnc(-c3ccc(Cl)cc3)o2)nn1CCN1CCOCC1 | 1 | 1 | 3 | 1 | 3 | 0 | 4 | 2 | 5 | 4.5 | 0 | 7 | 1.5 | 8 | 3.5 | 3
Cc1ccccc1-c1nnc(Cc2nn(Cc3ccc(Cl)nc3)c(=O)c3ccccc23)o1 | 4 | 1 | 3 | 0 | 1 | 0 | 2.5 | 0 | 4.5 | 3 | 1 | 7 | 1.5 | 6.5 | 3 | 4.5

Source: ChEMBL document CHEMBL1275303, “Synthesis and antimicrobial activity of 2-substituted [4-(1,3,4-oxadiazol-2-yl methyl)] phthalazin-1(2H)-one derivatives” (2010)
